Drawing on ChEMBL document CHEMBL1142963, “Novel sigma receptor ligands: synthesis and biological profile” (J Med Chem, 2007), this text covers Activity and Ki for 1 compound.

Active and inactive are the calls of the source. No cut-off for these calls is given here. Where only a bound is given, the exact number is not on record here.

For one assay, the species on record is Rattus norvegicus. Briefly: Increase of caspase 3 cleavage in albino Wistar rat primary astroglial cells at 25 uM after 24 hrs relative to control. Format: functional. Put shortly: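 Primary astrocytes from 1–2-day-old Wistar rat brains were grown 14 DIV, then exposed to ligand 25 µM for 24 h. Cells were lysed and sonicated, and 30 µg protein was run on 10% SDS-PAGE. Mean ± SD of four experiments; t test.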

The next assay has as its target D(3) dopamine receptor (Rattus norvegicus, UniProt P19020). Briefly: Displacement of [3H]7OH-DPAT from rat olfactory tubercle dopamine D3 receptor. Format: tissue-based. In short, it runs like this: (§1)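 Rat brain tissue by target: striatum for D1, D2 and DAT; olfactory tubercle for D3; cortex for muscarinic, 5-HT3, 5-HT2A, α1, α2, H1, NMDA and SERT; guinea pig cortex for 5-HT4. Inhibitors at seven to nine concentrations. After incubation, samples were filtered on glass fibre filters, washed three times with ice-cold buffer and counted by liquid scintillation. Ki values were derived by curve fitting.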
A general note: Displacement assays read how much labelled ligand stays bound in the presence of the test substance.

For assay [1], the target named is T1, 5-hydroxytryptamine receptor 3A (Rattus norvegicus, UniProt P35563).
T1 sequence (P35563 whole entry): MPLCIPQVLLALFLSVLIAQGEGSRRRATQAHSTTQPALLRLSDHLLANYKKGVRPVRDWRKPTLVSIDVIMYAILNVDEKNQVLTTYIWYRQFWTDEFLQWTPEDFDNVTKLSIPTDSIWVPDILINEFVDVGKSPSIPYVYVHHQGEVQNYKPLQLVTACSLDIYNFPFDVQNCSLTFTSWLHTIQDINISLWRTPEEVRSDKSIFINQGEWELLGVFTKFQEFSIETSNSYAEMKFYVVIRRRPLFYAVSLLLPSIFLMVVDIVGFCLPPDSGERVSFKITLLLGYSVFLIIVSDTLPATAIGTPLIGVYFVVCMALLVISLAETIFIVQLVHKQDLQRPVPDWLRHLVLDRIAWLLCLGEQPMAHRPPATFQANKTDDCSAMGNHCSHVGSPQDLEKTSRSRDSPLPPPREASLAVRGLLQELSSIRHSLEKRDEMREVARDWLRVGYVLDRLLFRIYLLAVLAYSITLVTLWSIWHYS
Briefly: Displacement of [3H]LY278584 from rat cortex 5HT3 receptor. In short, it runs like this: as §1

The target in assay [2] is T2, Adrenergic receptor alpha-2 (Rattus norvegicus, UniProt P22086+P19328+P22909).
T2 sequence (P22086 whole entry): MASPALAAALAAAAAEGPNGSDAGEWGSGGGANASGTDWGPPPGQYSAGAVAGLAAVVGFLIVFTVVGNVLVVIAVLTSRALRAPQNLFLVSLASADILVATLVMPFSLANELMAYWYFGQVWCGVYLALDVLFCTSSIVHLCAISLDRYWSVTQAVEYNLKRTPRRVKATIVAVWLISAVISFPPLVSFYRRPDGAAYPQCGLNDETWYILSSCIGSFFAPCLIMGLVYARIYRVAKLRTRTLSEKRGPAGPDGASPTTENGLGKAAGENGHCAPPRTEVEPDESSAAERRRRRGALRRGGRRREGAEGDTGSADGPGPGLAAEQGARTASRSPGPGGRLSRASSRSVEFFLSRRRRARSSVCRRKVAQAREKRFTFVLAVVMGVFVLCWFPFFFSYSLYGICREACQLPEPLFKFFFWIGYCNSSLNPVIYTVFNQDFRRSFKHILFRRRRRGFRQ
T2 sequence (P19328 whole entry): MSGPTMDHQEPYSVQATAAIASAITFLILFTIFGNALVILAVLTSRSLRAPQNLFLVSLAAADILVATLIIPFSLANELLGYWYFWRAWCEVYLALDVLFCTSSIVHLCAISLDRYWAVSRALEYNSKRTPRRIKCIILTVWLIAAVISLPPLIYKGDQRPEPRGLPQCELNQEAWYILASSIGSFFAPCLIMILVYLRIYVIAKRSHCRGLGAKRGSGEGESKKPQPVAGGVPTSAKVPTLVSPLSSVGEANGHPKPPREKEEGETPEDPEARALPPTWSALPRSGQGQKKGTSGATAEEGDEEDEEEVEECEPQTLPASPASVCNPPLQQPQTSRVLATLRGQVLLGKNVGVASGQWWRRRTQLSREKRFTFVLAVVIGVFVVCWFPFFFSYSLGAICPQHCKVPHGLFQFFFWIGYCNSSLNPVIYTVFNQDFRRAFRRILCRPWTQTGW
T2 sequence (P22909 whole entry): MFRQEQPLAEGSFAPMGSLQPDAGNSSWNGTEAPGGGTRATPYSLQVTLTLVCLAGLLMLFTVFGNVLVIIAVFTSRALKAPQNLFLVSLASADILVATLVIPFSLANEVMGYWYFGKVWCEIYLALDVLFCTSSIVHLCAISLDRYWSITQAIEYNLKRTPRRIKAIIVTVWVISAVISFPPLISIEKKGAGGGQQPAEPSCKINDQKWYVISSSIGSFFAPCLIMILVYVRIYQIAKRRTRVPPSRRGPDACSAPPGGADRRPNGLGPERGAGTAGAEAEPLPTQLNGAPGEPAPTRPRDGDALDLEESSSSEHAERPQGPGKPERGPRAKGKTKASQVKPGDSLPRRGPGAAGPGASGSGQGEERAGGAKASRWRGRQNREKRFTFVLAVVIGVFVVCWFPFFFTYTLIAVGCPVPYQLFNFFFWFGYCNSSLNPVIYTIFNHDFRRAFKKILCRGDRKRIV
Briefly: Displacement of 3H]RX821002 from rat cortex adrenergic alpha-2 receptor. In short, it runs like this:
as §1

Assay [3] can be described thus: Displacement of [3H]MK-801 from rat cortex NMDA channel. In short, it runs like this: as §1

Sequence of D(3) dopamine receptor (P19020 whole entry): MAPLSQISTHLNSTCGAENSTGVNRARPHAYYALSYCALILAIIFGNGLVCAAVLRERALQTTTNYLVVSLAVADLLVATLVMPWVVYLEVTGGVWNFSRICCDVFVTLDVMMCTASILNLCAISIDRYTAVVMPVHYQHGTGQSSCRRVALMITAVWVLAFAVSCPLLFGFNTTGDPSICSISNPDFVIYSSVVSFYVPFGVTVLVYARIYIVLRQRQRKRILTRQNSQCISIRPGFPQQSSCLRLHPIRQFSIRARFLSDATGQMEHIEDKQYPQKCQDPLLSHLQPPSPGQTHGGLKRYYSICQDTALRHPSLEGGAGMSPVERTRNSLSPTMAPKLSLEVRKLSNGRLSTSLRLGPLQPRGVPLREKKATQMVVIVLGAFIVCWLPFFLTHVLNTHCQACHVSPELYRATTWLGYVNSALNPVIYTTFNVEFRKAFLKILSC

For the compound `COC(=O)C1(c2ccc(C)cc2)CC1CN1CCC(O)(c2ccccc2)CC1` (stereo not given), the result in the assay listed under Rattus norvegicus was Active. Further, the Ki on D(3) dopamine receptor was 4.9 µM; in assay [1], more than 10 µM; in assay [2], 9.414 µM; in assay [3] it was more than 10 µM.

As a reminder, the Ki is a dissociation constant, usually derived from enzyme kinetics or from competition with a known ligand. A low value points to a stronger hold on the target.
